Assay outcomes deposited in PubChem by several laboratories.
CSC inhib: blocks cancer stem cells; 1.1% of 300,000 active; inhibition, % at 7.5 µM; cancer stem cell-like cells viability, luminescence; AID 2717; in the data active = inhibition above about 75%; tested in HMLE shEcad cells
Mdm2 MdmX PPI: human Mdm2/MdmX binding inhibition; SaOS-2 split-luciferase Mdm2/MdmX complementation, luminescence; inhibition, % at 8 µM; 3% of 330,000 active; AID 485346;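 active = inhibition of at least 50% at 8 µM in the primary screen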
Target sequence (O15151 whole entry, looked up): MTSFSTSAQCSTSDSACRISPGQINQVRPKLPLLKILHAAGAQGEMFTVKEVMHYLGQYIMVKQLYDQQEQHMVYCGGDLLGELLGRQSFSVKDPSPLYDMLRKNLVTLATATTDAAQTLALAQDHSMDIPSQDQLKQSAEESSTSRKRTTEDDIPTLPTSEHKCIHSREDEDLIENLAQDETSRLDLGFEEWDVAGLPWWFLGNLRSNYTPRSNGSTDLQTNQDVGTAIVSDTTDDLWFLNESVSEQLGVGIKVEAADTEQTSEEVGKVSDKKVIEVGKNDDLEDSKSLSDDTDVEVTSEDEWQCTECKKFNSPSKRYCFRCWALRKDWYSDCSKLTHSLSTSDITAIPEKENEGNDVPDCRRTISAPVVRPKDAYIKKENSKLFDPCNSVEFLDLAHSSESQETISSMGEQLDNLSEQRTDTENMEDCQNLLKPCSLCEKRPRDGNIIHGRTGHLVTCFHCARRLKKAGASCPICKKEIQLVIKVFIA
Target sequence (Q00987 whole entry, looked up): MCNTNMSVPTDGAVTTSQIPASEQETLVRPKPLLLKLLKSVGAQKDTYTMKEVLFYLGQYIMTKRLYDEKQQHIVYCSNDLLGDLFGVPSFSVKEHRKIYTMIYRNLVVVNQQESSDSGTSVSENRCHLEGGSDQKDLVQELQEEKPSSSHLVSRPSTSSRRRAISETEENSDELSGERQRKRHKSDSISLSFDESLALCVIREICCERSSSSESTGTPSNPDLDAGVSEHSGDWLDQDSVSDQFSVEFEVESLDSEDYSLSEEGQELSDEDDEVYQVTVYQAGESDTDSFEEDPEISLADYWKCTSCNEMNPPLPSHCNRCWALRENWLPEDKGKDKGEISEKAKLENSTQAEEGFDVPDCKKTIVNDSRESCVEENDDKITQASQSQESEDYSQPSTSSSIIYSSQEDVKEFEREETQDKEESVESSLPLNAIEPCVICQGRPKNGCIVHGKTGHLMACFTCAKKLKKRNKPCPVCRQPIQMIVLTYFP
aSyn UTR inh: MLPCN primary screen, SNCA 5' untranslated region; 0.82% of 300,000 active; inhibition, % (tested at 7.5 µM); alpha-synuclein 5'UTR reporter, inhibitor activity; AID 1813; in the data active = inhibition above about 60%;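 note: H4 neuroglioblastoma cells stably carrying SNCA 5'UTR luciferase fusion; 0% = DMSO wells and 100% = positive control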
T cruzi repl: blocks replication of Trypanosoma cruzi | inhibition, % (test concentration not listed) | 1.4% of 300,000 active | T. cruzi beta-gal in NIH3T3, luminescence, 90 h | AID 1885;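 active = mean inhibition across valid replicates above about 55%, limit read from the data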;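 note: signal also drops with host cell toxicity which is not excluded here; 0% = plate median of DMSO wells and 100% = zero luminescence signal; higher percent means less beta-gal luminescence so fewer parasites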
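Material: NIH/3T3 host cells with β-galactosidase reporter T. cruzi; Input: 5,000 host fibroblasts per well; Medium: DMEM, 2% fetal bovine serum; Compound: 50 nL DMSO compound solution per well; Schedule: 3 h host attachment, then at least 90 h co-culture; Detection: luminescent β-galactosidase signal after 60 min lysis.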
SKKanGAS inh: inhibitors of SKKanGAS S. pyogenes growth in kanamycin (SK-promoter or general growth effect). BacTiter-Glo, 6 h. inhibition, % at 7.5 µM. 1.3% of 300,000 active;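 active = mean replicate score, as percent of positive control median, at least 50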;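 note: strain carries kanamycin resistance gene driven by streptokinase promoter and grows in 40 µg/ml kanamycin; loss of luminescence reflects streptokinase promoter inhibition or plain growth inhibition; 0% = median of DMSO wells and 100% = positive control at its reference dose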
Mdm2 MdmX conf: human Mdm2/MdmX binding inhibition, confirmed | AID 489028 | luminescent assay | 55% of 10,000 active | shares compounds with Mdm2 MdmX PPI | inhibition, % at 8 µM; in the data active = inhibition above about 40%
Full FLuc ctr: inhibits full-length luciferase, flagging false Mdm2/MdmX hits. shares compounds with Mdm2 MdmX PPI. SaOS-2 full-length luciferase counterscreen, luminescence. inhibition, % at 8 µM. 77% of 6,200 active;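 active = mean inhibition at 8 µM reaching about 37%, which flags the compound as non-specific, limit read from the data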;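 note: p53-null SaOS-2 cells with luciferase driven by a doxycycline-inducible promoter; compound on cells about two nights before reading with doxycycline added after day one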
* = called active by the depositor. Rows were chosen to be rich in hits. Some 5.4% of all compounds tested hit in one or more screens of this group.

Cn1cnnc1Sc1nc([N+](=O)[O-])nn1C was read as CSC inhib -10.1, Mdm2 MdmX PPI 8.2, aSyn UTR inh -5.3, T cruzi repl 14.9 and SKKanGAS inh 2.6.
Cc1c(NC(=S)NC(=O)c2cccc(Br)c2)c(=O)n(-c2ccccc2)n1C was read as CSC inhib -26.7, Mdm2 MdmX PPI -20.1, aSyn UTR inh -20.1, T cruzi repl -39.2 and SKKanGAS inh -4.5.
`Cc1ccc(NC(=O)/C(=C/c2cccc([N+](=O)[O-])c2)NC(=O)C2CCCCC2)c(C)c1` gave CSC inhib 2.3, Mdm2 MdmX PPI 87.9*, aSyn UTR inh -2.5, T cruzi repl 2.1, SKKanGAS inh 8.2 and Mdm2 MdmX conf -15.4.
Cc1nn(CCC(=O)O)c2nc(-c3cccnc3)cc(C(F)(F)F)c12 was read as CSC inhib -3.7, Mdm2 MdmX PPI 6.0, aSyn UTR inh -9.4, T cruzi repl -2.8 and SKKanGAS inh 0.5.
C=COCCNC(=S)Nc1cccc(Cl)c1 was read as CSC inhib -6.6, Mdm2 MdmX PPI 6.2, aSyn UTR inh -16.4, T cruzi repl -12.8 and SKKanGAS inh -4.8.
COc1ccc(S(=O)(=O)N2CCCC2CNC(=O)C(=O)Nc2ccc(C)cc2)cc1 (stereo not given) was read as Mdm2 MdmX PPI 27.6, aSyn UTR inh 14.3, T cruzi repl 3.7 and SKKanGAS inh -2.7.
N/C(=N\OC(=O)c1ccc(Cl)cc1Cl)c1ccc(Cl)cc1 was read as CSC inhib 6.4, Mdm2 MdmX PPI 53.3*, aSyn UTR inh -15.2, T cruzi repl 7.6, SKKanGAS inh 1.2, Mdm2 MdmX conf 50.4* and Full FLuc ctr 145.6*.
`C=CCn1c(SCC(=O)Nc2ccc3c(c2)OCCO3)nc2cc(C(=O)O)ccc2c1=O` gave CSC inhib -18.5 and Mdm2 MdmX PPI -34.0.
`O=S(=O)(c1ccc(N2CCOCC2)c(Cl)c1)N1CCOCC1` gave CSC inhib -1.5, Mdm2 MdmX PPI 7.0, aSyn UTR inh 27.9, T cruzi repl -12.5 and SKKanGAS inh 3.6.
Screening CCc1ccc2nc3sc(C(=O)N4CCc5ccccc54)c(N)c3cc2c1 returned CSC inhib 0.1, Mdm2 MdmX PPI 47.4, aSyn UTR inh -19.3, T cruzi repl -22.1 and SKKanGAS inh 2.3.
For CC[n+]1c(/C=C2/C=C(C)CC(C)C2)sc2ccccc21 (stereo not given) the results were CSC inhib 11.4, Mdm2 MdmX PPI 10.7, aSyn UTR inh -40.7, T cruzi repl 34.2 and SKKanGAS inh -8.2.
For O=C(O)c1nn(CCOc2c(Cl)cccc2Cl)c(=O)c2ccccc12 the results were CSC inhib 11.6, Mdm2 MdmX PPI 68.7*, aSyn UTR inh -5.1, T cruzi repl -12.4, SKKanGAS inh -1.0, Mdm2 MdmX conf 54.1* and Full FLuc ctr 44.4*.
Screening CCN(CC)CCN(C(=O)/C=C/c1cccs1)c1nc2ccc(Cl)cc2s1 returned CSC inhib -10.4, Mdm2 MdmX PPI 28.1, aSyn UTR inh -50.8, T cruzi repl 12.3 and SKKanGAS inh -1.2.
COc1ccc(C(=O)NNC2=CC(=O)CC(C)(C)C2)cc1OC was read as CSC inhib -4.0, Mdm2 MdmX PPI 14.8, aSyn UTR inh 18.3, T cruzi repl -8.0 and SKKanGAS inh 8.2.
Screening CN(c1ncnc(N)c1[N+](=O)[O-])C1CCCCC1 returned CSC inhib -9.4, Mdm2 MdmX PPI 80.2*, aSyn UTR inh 25.2, T cruzi repl -20.8, SKKanGAS inh -0.8, Mdm2 MdmX conf 81.6* and Full FLuc ctr 51.3*.
`O=C(CSc1nccn1Cc1ccccc1)NC1CCCC1` gave CSC inhib -8.9, Mdm2 MdmX PPI 20.7, aSyn UTR inh -24.5, T cruzi repl -7.7 and SKKanGAS inh 1.3.
For COc1ccc(C(CNC(=O)c2ccc(Br)o2)N2CCN(C)CC2)cc1 (stereo not given) the results were CSC inhib 3.3, Mdm2 MdmX PPI 2.1, aSyn UTR inh -16.9, T cruzi repl 2.6 and SKKanGAS inh -1.5.
`Cc1cc2oc(=O)c(CC(=O)NCCCN(C)C)c(C)c2c2occ(C(C)(C)C)c12` gave CSC inhib 90.9*, Mdm2 MdmX PPI 94.0*, aSyn UTR inh inconclusive, T cruzi repl 59.2*, SKKanGAS inh -4.8, Mdm2 MdmX conf 76.3* and Full FLuc ctr 41.1*.
Screening O=C(COC(=O)CNC(=O)c1ccccc1F)Nc1nnc(-c2ccccc2)o1 returned CSC inhib -3.9, Mdm2 MdmX PPI 27.8, aSyn UTR inh 0.1, T cruzi repl -0.9 and SKKanGAS inh 28.5.
`CCCS(=O)(=O)c1c(S(=O)(=O)CCC)c2c(C)cccn2c1C(=O)N/N=C/c1cc(O)cc(O)c1` gave CSC inhib 132.5*, Mdm2 MdmX PPI 58.2*, aSyn UTR inh 10.5, T cruzi repl 0.2, SKKanGAS inh 26.4, Mdm2 MdmX conf 57.0* and Full FLuc ctr 37.0*.
CCn1c(=O)cc(SCC(=O)N2CCN(c3ccccc3F)CC2)c2ccccc21 was read as CSC inhib 24.4, Mdm2 MdmX PPI 55.8*, aSyn UTR inh -2.3, T cruzi repl 7.4, SKKanGAS inh 8.5, Mdm2 MdmX conf 43.9* and Full FLuc ctr 85.9*.
`Cc1ccccc1NC1=C/C(=N\S(=O)(=O)c2cccs2)c2ccccc2C1=O` gave CSC inhib -8.4, Mdm2 MdmX PPI 73.3*, aSyn UTR inh 114.4*, T cruzi repl 57.5*, SKKanGAS inh 90.2*, Mdm2 MdmX conf 100.2* and Full FLuc ctr 51.4*.
Screening O=C(Nc1ccc(F)cc1)c1ccc(C(=O)N2CCCC(O)C2)cc1 (stereo not given) returned CSC inhib -4.3, Mdm2 MdmX PPI 17.9, aSyn UTR inh 7.9, T cruzi repl -8.1 and SKKanGAS inh -0.1.
NC(=O)N/N=C/c1c(Sc2nnnn2-c2ccccc2)nc2ccccn2c1=O was read as CSC inhib 25.3, Mdm2 MdmX PPI 62.0*, aSyn UTR inh -32.7, T cruzi repl 15.1, SKKanGAS inh 6.6, Mdm2 MdmX conf 50.1* and Full FLuc ctr 23.4.
For COC(=O)c1ccc(OCC(=O)c2cccc(OC)c2)cc1 the results were Mdm2 MdmX PPI -29.9, aSyn UTR inh -61.3, T cruzi repl -13.0 and SKKanGAS inh -2.7.
`Cc1c(NC(=O)CSC(=S)N2CCCC2)c(=O)n(-c2ccccc2)n1C` gave CSC inhib -6.4, Mdm2 MdmX PPI -4.8, aSyn UTR inh 1.6, T cruzi repl 1.3 and SKKanGAS inh 14.5.
